Data as given in ChEMBL document CHEMBL1128560, “Synthesis and structure-activity relationships of analogs of 2'-deoxy-2'-(3-methoxybenzamido)adenosine, a selective inhibitor of trypanosomal glycosomal glyceraldehyde-3-phosphate dehydrogenase” (J Med Chem, 1995).

What was measured:
[1] = TInhibition of glyceraldehyde-3-phosphate dehydrogenase in Leishmania mexicana
Outline: (§1)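 Enzyme sources: human erythrocyte GAPDH, glycosomal GAPDH from T. brucei, and glycosomal GAPDH from L. mexicana. IC50 is the inhibitor concentration at which 50% of enzyme activity remains. Poorly soluble compounds were not tested above their solubility limit, and the remaining activity at that level was recorded instead.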

[2] = Inhibition of glyceraldehyde-3-phosphate dehydrogenase in Trypanosoma brucei; outline: as §1
[3] = molecular target: Glyceraldehyde-3-phosphate dehydrogenase (Homo sapiens, UniProt P04406); assay: Inhibition of Glyceraldehyde-3-phosphate dehydrogenase in human erythrocytes.; format: cell-based; outline: as §1
Chain of Glyceraldehyde-3-phosphate dehydrogenase (P04406 whole entry): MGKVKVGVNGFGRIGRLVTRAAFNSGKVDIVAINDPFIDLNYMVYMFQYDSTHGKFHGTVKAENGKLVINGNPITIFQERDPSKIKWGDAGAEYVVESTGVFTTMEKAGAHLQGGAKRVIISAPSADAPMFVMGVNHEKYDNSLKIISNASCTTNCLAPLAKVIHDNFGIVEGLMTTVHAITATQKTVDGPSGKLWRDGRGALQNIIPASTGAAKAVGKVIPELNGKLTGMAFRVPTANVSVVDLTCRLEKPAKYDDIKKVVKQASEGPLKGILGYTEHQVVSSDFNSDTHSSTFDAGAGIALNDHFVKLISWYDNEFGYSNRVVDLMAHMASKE

Which results are given for Nc1ncnc2c1ncn2CCNC(=O)c1cccc(Cl)c1?
IC50 [1]: > 4000 µM; IC50 [2]: > 4000 µM

With Nc1ncnc2c1ncn2CCNC(=O)c1cccc(F)c1 as the compound, how does the IC50 [1] read?
Its IC50 is over 4000 µM.

What about the IC50 [2] of the same compound?
Its IC50 is over 4000 µM.

For NCCn1c(-c2cccs2)nc2c(N)ncnc21, which IC50 [1] is on record?
The IC50 was 1600 µM.

What about the IC50 [2] of the same compound?
Its IC50 is 1800 µM.

What about the IC50 [3] of the same compound?
The IC50 was 1800 µM.

With Nc1ncnc2c1ncn2[C@@H]1CCC[C@H]1NC(=O)c1cccc(Br)c1 as the compound, how does the IC50 [1] read?
The IC50 was 700 µM.

And the IC50 [2]?
Its IC50 is 1500 µM.

And the IC50 [3]?
The IC50 was 1500 µM.

Which IC50 [1] does the source give for Cc1ccc(C(=O)NCCn2cnc3c(N)ncnc32)cc1 here?
The IC50 was over 4000 µM.

What about the IC50 [2] of the same compound?
The IC50 was over 2000 µM.

Which IC50 [1] does the source give for Nc1ncnc2c1nc(-c1cccs1)n2[C@@H]1O[C@H](CO)[C@@H](O)[C@H]1O here?
Its IC50 is 500 µM.

What about the IC50 [2] of the same compound?
Its IC50 is 600 µM.

And the IC50 [3]?
The IC50 was 1300 µM.

Which results are given for COc1cccc(C(=O)N[C@@H]2[C@H](O)[C@@H](CO)O[C@H]2n2cnc3c(N)ncnc32)c1?
IC50 [1]: 300 µM; IC50 [2]: 2200 µM; IC50 [3]: > 10000 µM

For COc1nc2c(N)ncnc2n1[C@@H]1O[C@H](CO)[C@@H](O)[C@H]1NC(=O)c1ccccc1, which IC50 [1] is on record?
Its IC50 is 9000 µM.

What about the IC50 [2] of the same compound?
The IC50 was 9000 µM.

What about the IC50 [3] of the same compound?
Its IC50 is over 10000 µM.

With Nc1ncnc2c1nc(-c1cccs1)n2[C@@H]1O[C@H](CO)[C@@H](O)[C@H]1NC(=O)c1ccccc1 as the compound, how does the IC50 [1] read?
The IC50 was 500 µM.

What about the IC50 [2] of the same compound?
Its IC50 is 1200 µM.

And the IC50 [3]?
Its IC50 is 1200 µM.

Which IC50 [1] does the source give for Nc1ncnc2c1ncn2[C@@H]1O[C@H](CO)[C@@H](O)[C@H]1NCc1ccccc1 here?
The IC50 was over 10000 µM.

What about the IC50 [2] of the same compound?
Its IC50 is over 10000 µM.

What about the IC50 [3] of the same compound?
Its IC50 is over 10000 µM.

Which IC50 [1] does the source give for Nc1ncnc2c1ncn2[C@@H]1O[C@H](CO)[C@@H](O)[C@H]1NC(=O)c1ccc2[nH]cnc2c1 here?
The IC50 was 3000 µM.

And the IC50 [2]?
Its IC50 is 3000 µM.

What about the IC50 [3] of the same compound?
Its IC50 is over 10000 µM.

Which IC50 [1] does the source give for Nc1ncnc2c1ncn2[C@@H]1O[C@H](CO)[C@@H](O)[C@H]1NC(=O)c1cccc(Cl)c1 here?
The IC50 was 200 µM.

And the IC50 [2]?
Its IC50 is 500 µM.

What about the IC50 [3] of the same compound?
Its IC50 is over 2000 µM.

With CCOc1cccc(C(=O)N[C@@H]2[C@H](O)[C@@H](CO)O[C@H]2n2cnc3c(N)ncnc32)c1 as the compound, how does the IC50 [1] read?
Its IC50 is 400 µM.

What about the IC50 [2] of the same compound?
The IC50 was 500 µM.

What about the IC50 [3] of the same compound?
Its IC50 is 600 µM.

With Nc1ncnc2c1ncn2[C@@H]1O[C@H](CO)[C@@H](O)[C@H]1NC(=O)c1ccc(-c2ccccc2)cc1 as the compound, how does the IC50 [1] read?
Its IC50 is 200 µM.

What about the IC50 [2] of the same compound?
Its IC50 is 200 µM.

And the IC50 [3]?
Its IC50 is 400 µM.

For Nc1ncnc2c1ncn2[C@@H]1O[C@H](CO)[C@@H](O)[C@H]1NC(=O)c1ccc2cccnc2c1, which IC50 [1] is on record?
Its IC50 is 500 µM.

What about the IC50 [2] of the same compound?
Its IC50 is 1000 µM.

What about the IC50 [3] of the same compound?
Its IC50 is over 2000 µM.

Which results are given for CC(C)COC(=O)N[C@@H]1[C@H](O)[C@@H](CO)O[C@H]1n1cnc2c(N)ncnc21?
IC50 [1]: > 10000 µM; IC50 [2]: > 10000 µM; IC50 [3]: > 10000 µM

With COc1cccc(C(=O)N[C@@H]2[C@H](O)[C@@H](CO)O[C@H]2n2cnc3c(N)nc(C)nc32)c1 as the compound, how does the IC50 [1] read?
Its IC50 is over 10000 µM.

What about the IC50 [2] of the same compound?
The IC50 was over 10000 µM.

And the IC50 [3]?
Its IC50 is over 10000 µM.

Which IC50 [1] does the source give for Nc1ncnc2c1nc(Br)n2[C@@H]1O[C@H](CO)[C@@H](O)[C@H]1NC(=O)c1ccccc1 here?
Its IC50 is 3000 µM.

What about the IC50 [2] of the same compound?
The IC50 was 6300 µM.

What about the IC50 [3] of the same compound?
Its IC50 is over 10000 µM.

For Cc1nc(N)c2[nH]cnc2n1, which IC50 [1] is on record?
Its IC50 is 6000 µM.

And the IC50 [2]?
Its IC50 is 8000 µM.

What about the IC50 [3] of the same compound?
Its IC50 is over 10000 µM.

For Nc1ncnc2c1nc(-c1cccs1)n2CCNCc1ccccc1, which IC50 [1] is on record?
The IC50 was 400 µM.

What about the IC50 [2] of the same compound?
The IC50 was 500 µM.

And the IC50 [3]?
The IC50 was 600 µM.

Which IC50 [1] does the source give for Nc1ncnc2c1ncn2[C@@H]1CCC[C@H]1NC(=O)c1ccccc1 here?
Its IC50 is over 4000 µM.

What about the IC50 [2] of the same compound?
Its IC50 is over 4000 µM.

For COc1cccc(C(=O)N[C@@H]2CCC[C@H]2n2cnc3c(N)ncnc32)c1, which IC50 [1] is on record?
The IC50 was over 5000 µM.

What about the IC50 [2] of the same compound?
Its IC50 is over 4000 µM.

Which IC50 [1] does the source give for Nc1ncnc2c1ncn2[C@@H]1CCC[C@H]1NC(=O)c1cccc(Cl)c1 here?
Its IC50 is over 2000 µM.

What about the IC50 [2] of the same compound?
The IC50 was over 4000 µM.

Which IC50 [1] does the source give for Nc1ncnc2c1nc(Sc1ncccn1)n2C1O[C@H](CO)[C@@H](O)[C@H]1O (stereo partly drawn) here?
The IC50 was 4000 µM.

What about the IC50 [2] of the same compound?
Its IC50 is 2000 µM.

And the IC50 [3]?
Its IC50 is 8000 µM.

Which IC50 [1] does the source give for Nc1ncnc2c1ncn2C1O[C@H](CNC(=O)C(c2ccccc2)c2ccccc2)[C@@H](O)[C@H]1O (stereo partly drawn) here?
Its IC50 is 250 µM.

What about the IC50 [2] of the same compound?
Its IC50 is 250 µM.

And the IC50 [3]?
Its IC50 is 250 µM.

For Nc1ncnc2c1nc(SC1CCCCC1)n2C1O[C@H](CO)[C@@H](O)[C@H]1O (stereo partly drawn), which IC50 [1] is on record?
Its IC50 is over 2000 µM.

What about the IC50 [2] of the same compound?
Its IC50 is over 1000 µM.

And the IC50 [3]?
The IC50 was over 2000 µM.

With CCc1ccc(-c2ccc(C(=O)NC[C@H]3OC(n4cnc5c(N)ncnc54)[C@H](O)[C@@H]3O)cc2)cc1 (stereo partly drawn) as the compound, how does the IC50 [1] read?
The IC50 was 750 µM.

What about the IC50 [2] of the same compound?
The IC50 was over 1000 µM.

And the IC50 [3]?
The IC50 was over 2000 µM.

Which IC50 [1] does the source give for Nc1ncnc2c1ncn2[C@@H]1O[C@H](CO)[C@@H](O)[C@H]1O [ADENOSINE] here?
Its IC50 is 50000 µM.

And the IC50 [2]?
The IC50 was 100000 µM.

And the IC50 [3]?
Its IC50 is 35000 µM.
